Test results as given in ChEMBL document CHEMBL3739295, “Cadinane-Type Sesquiterpenoids from Heterotheca inuloides: Absolute Configuration and Anti-inflammatory Activity” (J Nat Prod, 2015).
Calls of active or inactive are those of the source. No cut-off for these calls is given here.

Experiments:
Mus musculus [1] = assay: Anti-inflammatory activity in TPA-induced mouse ear edema model assessed as inhibition of ear edema at 1 umol/ear; format: functional
Outline: (§1)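 In vivo 12-O-tetradecanoylphorbol 13-acetate (TPA)-induced ear edema in mice. Animals were handled under Mexican Official Norm MON-062-Z00-1999.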

Mus musculus [2] = assay: Anti-inflammatory activity in TPA-induced mouse ear edema model assessed as inhibition of ear edema; format: functional, organism-based; outline: as §1

Structure (SMILES)	inhibition (Mus musculus [1])	IC50 (Mus musculus [2])	inhibition (INH) (Mus musculus [1]) [%]
CC1=C[C@](O)(C(C)C)C(=O)c2cc(C)c(O)cc21	Active	> 1 µmol	
Cc1ccc2c(c1)C(=O)C(C(C)C)=C[C@@]2(C)O	Active	> 1 µmol	
CC1=CC[C@H](C(C)C)c2cc(C(=O)O)ccc21		> 1 µmol	12.93
Cc1cc2c(C(C)C)ccc(C=O)c2cc1O		> 228 µg	43.14
CC1=CC[C@H](C(C)C)[C@H]2C=C(C(=O)O)CC=C12	inactive	> 1 µmol	
CC(C)[C@H]1CC[C@@](C)(O)c2ccc(C(=O)O)cc21	Active	> 1 µmol	
CC1=C2CCC(C(=O)O)=C[C@@H]2[C@@H](C(C)C)CC1		> 1 µmol	21.51
COc1c(C(C)C)cc(C)c2ccc(C)cc12		> 1 µmol	15.32
